Assay results gathered from unrelated publications.
Compare with care: the assays were run in different laboratories.
SLC2A9: Solute carrier family 2, facilitated glucose transporter member 9 (SLC2A9, Homo sapiens, UniProt Q9NRM0)

SMILES | target | assay | setting | measurement | result
Nc1ncnc2c1ncn2[C@@H]1O[C@H](CO)[C@@H](O)[C@H]1O | SLC2A9 | transporter uptake, inhibitor, radiometric | oocytes | IC50 | > 4000 µM
O=C(C=Cc1ccccc1)Nc1cc(-c2ccnc(N3CCC(O)CC3)c2)ccn1 | Nuclear receptor subfamily 4immunitygroup A member 1 (NR4A1, Homo sapiens, UniProt P22736) | binding, SPR |  | Kd | 0.121 µM
Cn1c(=O)c2c(ncn2C)n(C)c1=O | SLC2A9 | transporter uptake, inhibitor, radiometric | oocytes | IC50 | > 1000 µM
Cc1ccc2oc(=O)cc(NCCO)c2c1 | Alpha-1B adrenergic receptor (Adra1b, Rattus norvegicus, UniProt P15823) | calcium signal, antagonist |  | IC50 | 178 µM
O=C1CCc2ccccc2O1 | cah (Neisseria gonorrhoeae, UniProt Q50940) | enzyme activity, inhibitor, stopped-flow |  | Ki | 25.8 µM
COc1ccc(C[C@H]2COC(=O)[C@@H]2Cc2ccc(OCC(=O)Nc3ccc(C(=O)Nc4ccccc4N)cc3)c(OC)c2)cc1OC | Histone deacetylase 4 (HDAC4, Homo sapiens, UniProt P56524) | enzyme activity, inhibitor |  | IC50 | > 10 µM
CCCCCCCc1cc(O)cc(=O)o1 | Aldo-keto reductase family 1 member C3 (AKR1C3, Homo sapiens, UniProt P42330) | enzyme activity, inhibitor |  | IC50 | 10.6 µM
Nc1ncnc2c1ncn2[C@@H]1O[C@H](COP(=O)(O)CP(=O)(O)OP(=O)(O)O)[C@@H](O)[C@H]1O | P2X purinoceptor 1 (P2RX1, Homo sapiens, UniProt P51575) | binding, radioligand |  | Kd | 0.043 µM
N[C@@H](Cc1ccccc1)C(=O)O | Alkaline phosphatase, placental type (Homo sapiens, UniProt P05187) | enzyme activity, inhibitor |  | IC50 | 82.6 µM
N=c1c[n+](N2CCOCC2)[n-]o1 | NAD-dependent protein deacetylase sirtuin-1 (SIRT1, Homo sapiens, UniProt Q96EB6) | enzyme activity, inhibitor |  | IC50 | 7 µM
O=C(c1ccc(OCCN2CCCCC2)cc1)c1c(-c2ccc(O)cc2)sc2cc(O)ccc12 | Protein disulfide-isomerase (P4HB, Homo sapiens, UniProt P07237) | binding, SPR |  | Kd | 0.0297 µM
CCOC(=O)/C=C/C(=O)[C@H](CC(C)C)NC(=O)[C@H](Cc1ccccc1)NC(=O)[C@H](Cc1ccccc1)N=[N+]=[N-] (mixture of isomers) | Procathepsin L (CTSL, Homo sapiens, UniProt P07711) | enzyme activity, inhibitor |  | IC50 | 0.13 µM
